According to ChEMBL document CHEMBL4325852, “Design, synthesis, and discovery of ocotillol-type amide derivatives as orally available modulators of P-glycoprotein-mediated multidrug resistance” (Eur J Med Chem, 2019):
Active and inactive are the calls of the source. No cut-off for these calls is given here.

Key:
[1] = target: T1, ATP-dependent translocase ABCB1 (Homo sapiens, UniProt P08183); test: Reversal of P-gp-mediated multidrug resistance in human KBV cells assessed as potentiation of paclitaxel-induced cytotoxicity by measuring cell survival at 10 uM after 72 hrs by MTT assay (reference value: 104 +/- 8%); format: cell-based
[2] = Cell cycle arrest in human KBV cells assessed as accumulation at G0/G1 phase at 10 uM after 24 hrs by propidium iodide staining based flow cytometry (reference value: 70.35 +/- 0.79%); format: ADME
Method in brief: (§1)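 KBV cells (grown in DMEM with 10% fetal calf serum and penicillin/streptomycin, with 10 nM paclitaxel added to maintain resistance) seeded at 3×10^5 per well and cultured 24 h. Test compound added, with or without paclitaxel 0.1 μM, for 24 h. Cells fixed in 70% ethanol overnight at –20 °C, stained 30 min with PI plus RNase A, and analysed by flow cytometry; mean ± SD, n = 3.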

Homo sapiens = species on record: Homo sapiens; test: Downregulation of P-gp protein expression in human KBV cells by western blot analysis; format: functional, cell-based
[3] = Cytotoxicity against human KBV cells assessed as cell survival at 10 uM after 72 hrs by MTT assay relative to control; format: cell-based; conditions: read-out: Survival
Method in brief: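 KBV (Pgp-overexpressing MDR line) grown in DMEM/10% FCS, kept in 10 nM paclitaxel; seeded, compound (DMSO stock) added next day, 72 h; MTT 2 h, formazan in DMSO, A570 gives survival vs DMSO solvent control; n = 1-3 independent experiments, mean ± SD.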

[4] = Toxicity in Balb/c nude mouse xenografted with human KBV cells assessed as body weight at 10 mg/kg, po via gavage for 2 weeks (reference value: 19.84 to 20.62 g); format: organism-based; conditions: in vivo, 336 h
[5] = Cell cycle arrest in human KBV cells assessed as accumulation at sub-G1 phase at 10 uM after 24 hrs by propidium iodide staining based flow cytometry (reference value: 2.21 +/- 1.02%); format: ADME; method in brief: as §1
[6] = Cell cycle arrest in human KBV cells assessed as accumulation at G2/M phase at 10 uM after 24 hrs by propidium iodide staining based flow cytometry (reference value: 19.62 +/- 1.54%); format: ADME; method in brief: as §1
[7] = target: T1, ATP-dependent translocase ABCB1; test: Inhibition of P-gp-mediated Rh-123 efflux in human KBV cells assessed as Rh-123 accumulation preincubated for 2 hrs followed by Rh-123 addition measured after 30 mins by flow cytometry; format: cell-based; conditions: 0.5 h
Method in brief: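 KBV cells treated with or without compound for 2 h at the indicated concentrations, then loaded with 10 μM Rhodamine123 for 30 min. Cells harvested, washed three times in PBS and analysed by flow cytometry.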

P-gp (ABCB1) ATPase = P-gp (ABCB1) ATPase (Homo sapiens, UniProt P08183); test: Stimulation of P-gp ATPase activity (unknown origin) at 0.5 mM preincubated for 5 mins followed by Mg-ATP addition measured after 40 mins by ATP-Glo luminescence assay relative to control; conditions: read-out: FC
[8] = target: T1, ATP-dependent translocase ABCB1; test: Reversal of P-gp-mediated multidrug resistance in human KBV cells assessed as potentiation of paclitaxel-induced cell cycle arrest by measuring accumulation at S phase at 5 uM after 24 hrs by propidium iodide staining based flow cytometry (reference value: 12.54 +/- 4.01%); method in brief: as §1
[9] = Cytotoxicity against human KBV cells xenografted in Balb/c nude mouse assessed as tumor growth inhibition at 10 mg/kg, po via gavage for 2 weeks relative to control; format: organism-based; conditions: in vivo, 336 h
[10] = Cell cycle arrest in human KBV cells assessed as accumulation at S phase at 10 uM after 24 hrs by propidium iodide staining based flow cytometry (reference value: 10.03 +/- 0.75%); format: ADME; method in brief: as §1
[11] = target: T1, ATP-dependent translocase ABCB1; test: Reversal of P-gp-mediated multidrug resistance in human KBV cells assessed as potentiation of paclitaxel-induced cell cycle arrest by measuring accumulation at G2/M phase at 5 uM after 24 hrs by propidium iodide staining based flow cytometry (reference value: 16.35 +/- 2.02%); method in brief: as §1
[12] = target: T1, ATP-dependent translocase ABCB1; test: Reversal of P-gp-mediated multidrug resistance in human KBV cells assessed as potentiation of paclitaxel-induced cell cycle arrest by measuring accumulation at G0/G1 phase at 5 uM after 24 hrs by propidium iodide staining based flow cytometry (reference value: 71.11 +/- 2%); method in brief: as §1
[13] = target: T1, ATP-dependent translocase ABCB1; test: Reversal of P-gp-mediated multidrug resistance in human KBV cells assessed as potentiation of paclitaxel-induced cytotoxicity by measuring cell survival at 5 uM after 72 hrs by MTT assay (reference value: 104 +/- 8%); format: cell-based
[14] = target: T1, ATP-dependent translocase ABCB1; test: Reversal of P-gp-mediated multidrug resistance in human KBV cells assessed as potentiation of paclitaxel-induced cytotoxicity by measuring decrease in paclitaxel IC50 at 5 uM after 72 hrs by MTT assay relative to paclitaxel alone; format: cell-based
[15] = target: T1, ATP-dependent translocase ABCB1; test: Reversal of P-gp-mediated multidrug resistance in human KBV cells assessed as potentiation of paclitaxel-induced cell cycle arrest by measuring accumulation at sub-G1 phase at 5 uM after 24 hrs by propidium iodide staining based flow cytometry (reference value: 2.29 +/- 0.39%); method in brief: as §1
[16] = Toxicity in Balb/c nude mouse xenografted with human KBV cells assessed as body weight at 10 mg/kg, po via gavage for 2 weeks cotreated with 30 mg/kg, ip paclitaxel (reference value: 19.84 to 20.62 g); format: organism-based; conditions: in vivo, 336 h
[17] = Potentiation of paclitaxel-induced antitumor activity against human KBV cells xenografted in Balb/c nude mouse assessed as tumor growth inhibition at 10 mg/kg, po via gavage for 2 weeks cotreated with 30 mg/kg, ip paclitaxel (reference value: 17.9%); format: functional
[18] = target: T1, ATP-dependent translocase ABCB1; test: Stimulation of P-gp ATPase activity (unknown origin) assessed as increase in ATP consumption preincubated for 5 mins followed by Mg-ATP addition measured after 40 mins by ATP-Glo luminescence assay relative to control
[19] = target: T1, ATP-dependent translocase ABCB1; test: Reversal of P-gp-mediated multidrug resistance in human KBV cells assessed as potentiation of paclitaxel-induced cytotoxicity by measuring decrease in paclitaxel IC50 at 10 uM after 72 hrs by MTT assay relative to paclitaxel alone; format: cell-based

T1 sequence (P08183 whole entry): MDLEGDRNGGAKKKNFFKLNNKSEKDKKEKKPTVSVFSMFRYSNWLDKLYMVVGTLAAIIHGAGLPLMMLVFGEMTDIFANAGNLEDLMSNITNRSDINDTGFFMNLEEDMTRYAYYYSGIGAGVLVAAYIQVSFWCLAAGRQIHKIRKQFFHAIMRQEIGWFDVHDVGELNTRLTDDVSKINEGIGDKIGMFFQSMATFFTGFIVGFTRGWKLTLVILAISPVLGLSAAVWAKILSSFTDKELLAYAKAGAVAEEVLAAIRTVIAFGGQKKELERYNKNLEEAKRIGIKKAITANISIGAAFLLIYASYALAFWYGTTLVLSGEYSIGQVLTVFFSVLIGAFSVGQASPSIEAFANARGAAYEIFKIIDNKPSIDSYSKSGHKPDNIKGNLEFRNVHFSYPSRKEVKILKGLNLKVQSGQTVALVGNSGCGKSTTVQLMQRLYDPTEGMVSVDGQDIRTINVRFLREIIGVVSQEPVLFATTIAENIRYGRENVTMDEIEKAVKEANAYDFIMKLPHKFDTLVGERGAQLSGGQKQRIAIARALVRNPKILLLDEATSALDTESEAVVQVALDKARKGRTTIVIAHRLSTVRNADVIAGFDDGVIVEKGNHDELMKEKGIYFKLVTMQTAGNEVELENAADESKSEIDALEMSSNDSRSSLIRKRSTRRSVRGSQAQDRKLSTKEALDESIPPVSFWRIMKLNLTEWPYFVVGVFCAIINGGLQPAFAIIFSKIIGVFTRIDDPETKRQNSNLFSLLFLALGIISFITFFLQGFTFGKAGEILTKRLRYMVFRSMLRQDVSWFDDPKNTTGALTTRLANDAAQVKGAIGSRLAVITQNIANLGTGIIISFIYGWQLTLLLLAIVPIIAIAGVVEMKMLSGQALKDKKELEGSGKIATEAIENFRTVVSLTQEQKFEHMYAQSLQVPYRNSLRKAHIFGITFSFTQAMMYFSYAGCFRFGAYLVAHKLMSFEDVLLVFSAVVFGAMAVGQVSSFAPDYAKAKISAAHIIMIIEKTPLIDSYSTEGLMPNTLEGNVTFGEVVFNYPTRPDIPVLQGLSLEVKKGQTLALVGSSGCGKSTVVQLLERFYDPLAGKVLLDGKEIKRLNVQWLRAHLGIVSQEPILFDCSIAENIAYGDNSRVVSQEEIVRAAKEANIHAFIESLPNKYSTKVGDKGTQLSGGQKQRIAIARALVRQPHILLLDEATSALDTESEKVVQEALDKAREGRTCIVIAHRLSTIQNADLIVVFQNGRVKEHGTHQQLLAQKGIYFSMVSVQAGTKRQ
P-gp (ABCB1) ATPase, sequence (P08183 whole entry): as above

SMILES	Survival [1] [%]	Activity [2] [%]	viability at 72 h, 10 µM [3] [%]	Activity [5] [%]	Activity [6] [%]	Activity [10] [%]	Survival [13] [%]	fold change (FC) [14]	fold change (FC) [19]	also measured
CC(C)(C)OC(=O)NCCCCCC(=O)N[C@H]1CC[C@]2(C)[C@H]3C[C@@H](O)[C@@H]4[C@@H]([C@]5(C)CC[C@H](C(C)(C)O)O5)CC[C@@]4(C)[C@]3(C)CC[C@H]2C1(C)C	34	73.29	128	2.35	17.49	9.22	46	27.97	47.85	Activity (Homo sapiens): inactive; Activity [4]: 21.85 g; inhibition (INH) [7]: Dose-dependent effect; fold induction at 40 min, 500 µM (P-gp (ABCB1) ATPase): 6.03; Activity [8]: 16.05%; TGI [9]: 10.45%; Activity [11]: 39.43%; Activity [12]: 44.52%; Activity [15]: 43.12%; Activity [16]: 15.98 g; TGI [17]: 53.73%; Activity [18]: Dose-dependent effect
CC(C)(O)[C@H]1CC[C@@](C)([C@H]2CC[C@]3(C)[C@@H]2[C@H](O)C[C@@H]2[C@@]4(C)CC[C@H](N)C(C)(C)[C@@H]4CC[C@]23C)O1	43	–	125	–	–	–	72	10	28.11	–
COc1ccc(CCN(C)CCCC(C#N)(c2ccc(OC)c(OC)c2)C(C)C)cc1OC (stereo unspecified)	43	68.09	–	2.25	21.92	9.99	–	–	–	–
